5HT1a antag: blocks the human serotonin 5-HT1a receptor; CHO 5-HT1a Ga15 NFAT-bla reporter, antagonist mode; inhibition, % at 10 µM; 62,000 compounds, 0.68% hits; AID 612;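 active = inhibition above the mean of all tested compounds plus 3 SD, cut at about 43% in these data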;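 also: receptor stimulated by 5-CT agonist at 100 nM near EC80; beta-lactamase reporter measured by ratiometric fluorescence of a cleavable substrate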
5HT1E ag: 5-HT1E (human) receptor agonism. P28566. CHO 5-HT1E Ga15 NFAT-bla reporter, FRET; 0% DMSO wells, 100% control agonist wells. activation, % at 6 µM. 65,000 compounds, 0.69% hits. AID 574;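 active = activation above a set limit, the screen-wide mean activation plus 3 SD, cut at about 8.5% in these data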;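 also: 100% = positive control agonist at 1 µM giving full maximal response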
S1P1 ag pot: activates or potentiates agonism at human S1P1 receptor; 56,000 compounds, 0.57% hits; S1P1 CRE-bla cells, forskolin, beta-lactamase FRET, potentiator mode; S1P1 agonist co-added at EC20, 2 nM; 100% = saturating reference agonist, 0% = basal; activation, % at 9.5 µM; P21453;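 active = activation above a cutoff set at the mean activation of all tested compounds plus 3 SD, cut at about 54% in these data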;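 also: forskolin at 4 µM as EC80 and the EC20 agonist is SEW2871; 100% = SEW2871 at its EC100 plus forskolin at EC80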
S1P3 agonist: agonists of human S1P3 receptor; 60,000 compounds, 0.1% hits; Q99500; AID 373; activation, % at 4.5 µM; S1P3 NFAT-BLA reporter cells, agonism, FRET ratio; relative to 1 µM S1P, basal subtracted;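 active = activation above the screen-wide mean plus 3 SD, cut at about 4.5% in these data, passing the limit was not always enough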
Target sequence (Q99500 whole entry, looked up): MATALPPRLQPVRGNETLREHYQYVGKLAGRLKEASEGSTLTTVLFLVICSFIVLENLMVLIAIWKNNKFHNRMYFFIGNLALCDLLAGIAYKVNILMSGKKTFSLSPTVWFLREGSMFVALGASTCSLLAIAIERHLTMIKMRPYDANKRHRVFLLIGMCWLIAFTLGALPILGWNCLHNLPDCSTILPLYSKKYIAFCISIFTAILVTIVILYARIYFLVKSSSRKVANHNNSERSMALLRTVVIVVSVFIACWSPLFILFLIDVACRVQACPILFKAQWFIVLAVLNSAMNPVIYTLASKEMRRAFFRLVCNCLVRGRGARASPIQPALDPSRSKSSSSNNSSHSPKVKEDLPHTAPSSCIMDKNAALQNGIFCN
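Assay system: stable CHO line with human S1P3, Gα16, NFAT-BLA reporter; Detection: FRET β-lactamase substrate fluorescence, excitation 405 nm, 460/535 nm emission ratio, background-subtracted; Read-out: percent activation versus median 1 µM S1P response, basal-subtracted, per plate; Incubation: cells plated overnight, compound 4 h 37 °C, substrate 2 h RT.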
5HT1E antag: antagonists of human 5-HT1E serotonin receptor; P28566; CHO 5-HT1E Ga15 NFAT-bla reporter, FRET, antagonist; inhibition, % at 6 µM; 65,000 compounds, 0.99% hits; AID 571;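 active = inhibition above a set limit, the mean inhibition across every tested compound plus 3 SD, cut at about 29% in these data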;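 also: signal is the 460 over 535 nm emission ratio of beta-lactamase substrate; 0% = agonist plus DMSO wells and 100% = wells without agonist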
5HT1a ag: agonists of human 5-HT1a serotonin receptor; 65,000 compounds, 0.56% hits; CHO 5-HT1a Ga15 NFAT-bla reporter, FRET ratio; 0% basal, 100% maximal reference agonist; activation, % at 10 µM; P08908; AID 567;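 active = activation above the screen-wide mean activation plus 3 SD, cut at about 19% in these data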;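 also: 0% = DMSO wells and 100% = 5-CT at EC100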
The depositor's hits bear a star; . = no result shown. An excerpt weighted towards active compounds, which were near 3% of everything screened.

SMILES	5HT1a antag	5HT1E ag	S1P1 ag pot	S1P3 agonist	5HT1E antag	5HT1a ag
CC#CCCCC(=O)Nc1ccccc1C(=O)O	-2	-1	9	-1	4	1
C=CCc1ccccc1OCC(O)CN(C(C)C)C(C)C (stereo not drawn)	13	19*	-12	0	-1	-2
c1ccc2c(c1)CCN(c1ncnc3nc[nH]c13)C2	2	1	-5	0	-7	-1
O=C(CCN1C(=O)COc2ccccc21)NCCN1CCN(c2cccc(Cl)c2)CC1	33	9.6*	13	-1	7	3
C=CCn1c(SCC(=O)c2cccs2)nc2sc(CC)cc2c1=O	13	0	93*	-2	6	2
COC(=O)CNc1nc(C2CC2)nc2c1nnn2Cc1ccccc1Cl	5	0	5	-2	11	-2
Nc1c(C(O)(C(F)(F)F)C(F)(F)F)ccc2ccccc12	13	-1	-17	0	5	-4
COc1ccccc1N1CCN(C/C(C)=C/c2ccccc2)CC1	84*	7	-11	-1	-4	-3
CNc1nc(SCc2ccccc2)nc(N2CCOCC2)n1	0	0	-32	0	33*	-7
CCOC(=O)C1CCCN(C(=O)c2ccc(OCC)cc2)C1 (stereo not drawn)	-4	-1	-26	-1	-7	0
Cc1oc(-c2ccc(Cl)cc2)nc1CN1CCCC(C(=O)NCc2cccnc2)C1 (stereo not drawn)	4	12*	26	-1	12	-1
N#Cc1nc(COc2ccc(Cl)cc2)oc1NCc1ccc2c(c1)OCO2	52*	-1	.	.	3	-1
COc1ccc(N2C(=O)C3CCCN3C2c2cccc(OC)c2OC)cc1 (stereo not drawn)	1	0	-11	-1	4	101*
O=S1(=O)C=C(Sc2nc3cc(Cl)ccc3o2)c2ccccc21	94*	-1	80*	-1	80*	-4
N#C/C(=C(/O)COC(=O)Cc1c[nH]c2ccccc12)c1nc2ccccc2[nH]1	12	5	16	0	-1	32*
Cc1ccc(C)c(N2CCN(c3ncnc4c3cnn4-c3ccccc3)CC2)c1	9	1	-25	0	-12	0
CCN(CC)C(=O)Cn1nc(-c2ccccc2O)nc1SCC(=O)Nc1ccc(OC)cc1	-5	0	-13	1	-15	2
Cc1cccc(C(=O)NCCN2CCN(c3ccccc3)CC2)c1	-278	0	-5	-1	3	52*
CC(=O)Nc1cccc(NC(=O)C2CC(=O)N(c3ccc(C)cc3)C2)c1 (stereo not drawn)	-3	1	7	1	-12	-3
CCN(CC)C(=O)CSc1nc2ccccc2c(=O)n1CC1CCCCC1	.	0	25	-7	37*	4
CC(C)CCn1c(CN2CCN(C(=O)c3ccco3)CC2)nc2c1c(=O)n(C)c(=O)n2C	1	1	2	0	1	57*
COc1ccc(NC(=O)C2CCCN(S(=O)(=O)c3cccnc3)C2)c(OC)c1 (stereo not drawn)	4	1	-8	0	-1	-3
COc1cc2c(cc1OC)-c1cc(Nc3ccc4c(c3)OCCO4)nc(=O)n1CC2	14	0	-57	0	40*	-1
COc1cc(C)c(S(=O)(=O)NCc2cccs2)cc1C	10	-1	5	0	17	-2
Nc1nc(SCC(=O)NCCCO)nc2sc3c(c12)CCC3	9	0	.	-1	-4	0
NC(=O)c1c(NC(=O)c2cccs2)sc2c1CCCCCC2	-3	11*	12	0	-15	0
COc1ccc(C2=CC(c3ccc(OC)c(OC)c3)n3nnnc3N2)c(OC)c1 (stereo not drawn)	6	0	-57	0	29*	0
Cc1ccc2c(CC(=O)N3CCN(S(=O)(=O)c4ccc5c(c4)OCCO5)CC3)coc2c1	-14	0	24	1	-10	-1
Cc1cccc(-n2ncc(C#N)c2N)c1	-12	0	-8	0	-6	0

Screening data deposited in PubChem BioAssay by The Scripps Research Institute Molecular Screening Center.
